# FGF22 binding – binders of recombinant human FGF22 by thermal shift; activity (Tm shift, normalised), % at 9.99 µM; AID 651658; SYPRO orange fluorescence; percent of sucrose octasulfate shift, DMSO zero; hit rate 1.5% among 340,000; Q9HCT0;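 active means mean Tm shift, scaled 0 neutral to 100 positive control, at about 1.3% or above, every replicate too, limit read from the data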
# Target sequence (Q9HCT0 whole entry, looked up): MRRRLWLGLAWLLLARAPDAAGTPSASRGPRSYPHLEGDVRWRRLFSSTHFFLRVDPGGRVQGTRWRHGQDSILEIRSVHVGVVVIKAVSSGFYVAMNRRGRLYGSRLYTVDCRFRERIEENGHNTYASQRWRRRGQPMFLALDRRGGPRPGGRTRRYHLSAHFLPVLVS
# SIRT5 block – blocks human SIRT5 desuccinylation of peptide; Q9NXA8; Purified SirT5, succinyl-peptide AMC, trypsin-coupled fluorescence; inhibition, % at 15 µM; hit rate 1.1% among 330,000; in the data active means inhibition above about 15%
# Target sequence (Q9NXA8 whole entry, looked up): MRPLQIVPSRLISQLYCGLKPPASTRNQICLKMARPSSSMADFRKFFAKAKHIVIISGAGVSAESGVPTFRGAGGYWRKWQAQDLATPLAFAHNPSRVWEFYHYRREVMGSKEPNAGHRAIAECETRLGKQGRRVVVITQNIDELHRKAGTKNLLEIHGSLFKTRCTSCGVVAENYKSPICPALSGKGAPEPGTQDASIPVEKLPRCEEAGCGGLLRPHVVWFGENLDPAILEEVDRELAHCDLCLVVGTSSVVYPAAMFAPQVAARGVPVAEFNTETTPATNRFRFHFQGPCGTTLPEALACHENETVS
# ARNT-TACC3 inh – disrupts binding between human ARNT and TACC3 | Q9Y6A5 | AlphaScreen His-ARNT PAS-B/GST-TACC3 binding, luminescence; TACC3 fragment carries E629A point mutation | inhibition, % at 9.99 µM | hit rate 0.66% among 390,000 | AID 623870;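 active means mean inhibition of replicates at least 50% and at least half of replicates each reaching 50%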;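 further: 0% = complete ARNT plus TACC3 wells and 100% = ARNT alone without TACC3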
# XiGFP reactiv – activators of X-chromosome reactivation in mouse fibroblasts; XiGFP mouse fibroblasts, % GFP-positive cells imaging, 3 d; cells co-treated with 5-aza-dC sensitizer; scaled so ellipticine positive control = 100%; activation, % at 7.58 µM; hit rate 0.055% among 360,000;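 active means mean normalized replicate activation at least 10% and every replicate at or above 10%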;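 further: 0% = median of on-plate neutral control wells and 100% = ellipticine 6 µM median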
#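 System: 68-5-11 XiGFP fibroblast line; Timing: 3 days compound exposure; Compound dosing: one concentration, pinned; Benchmarks: positive control ellipticine, 6 µM final; Buffer or medium: DMEM containing 5-aza-dC.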
# FN deposit inh – fibronectin deposition inhibition | AH1F fibroblasts, Alexa488-fibronectin deposition fluorescence, overnight | inhibition, % at 12.6 µM | hit rate 0.086% among 350,000 | AID 743247;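 active means mean inhibition across replicates of 30% or more, regardless of how many single replicates reach that level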;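 further: positive control wells lacked labelled fibronectin entirely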
#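 Assay system: AH1F fibroblasts / Quantity: 10000 cells per well / Medium: DMEM plus 2% serum, read in PBS / Reagent: labelled fibronectin 24 nM / Dosing: single dose, pinned / Times: 1 h cell attachment, overnight exposure to compound and label / Signal: fluorescence, ex 485 nm, em 525 nm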
# DENV2 CPE – protects cells from dengue virus 2 cytopathic effect; CPE inhibition, % at 9.99 µM; AID 651640; hit rate 1.7% among 350,000; DENV2-infected cells, cytopathic effect rescue, plate reader; in the data active means CPE inhibition above about 20%, passing the limit was not always enough; tested in BHK-21 cells;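 further: 0% = median of neutral control wells and 100% = median of positive control wells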
# Numbers without * were called inactive; ? = inconclusive; . = no result shown; ! = not active in a repeat. An excerpt weighted towards active compounds, which were near 3.8% of everything screened.
SMILES,FGF22 binding,SIRT5 block,ARNT-TACC3 inh,XiGFP reactiv,FN deposit inh,DENV2 CPE
COc1cccc(C#Cc2ccc([C@H]3[C@@H](CO)N4C(=O)CN(C(C)=O)C[C@@H]34)cc2)c1,.,-0.4,.,0.1,.,-5.5
COc1ccccc1-[n+]1c(C)cc(/C=C2\Sc3ccccc3N2C)cc1C,0.4,9.5,3.0,101.2*,-34.6,15.0
Cc1noc(C)c1NC(=O)Nc1ccc2c(c1)C(=O)N([C@H](C)CO)C[C@H](C)[C@H](CN(C)C(=O)c1ccccc1)OCCCC[C@H](C)O2,-0.6,-2.8,-4.8,0.0,.,39.3*
OCCNc1nc(Nc2ccccc2Oc2ccccc2)nc(N2CCCC2)n1,0.2,-3.6,22.9*,0.0,-1.9,-3.1
O=C(Nc1ccc(F)cc1)N1C[C@H]2[C@@H](c3ccccc31)[C@@H](CO)N2C(=O)Cc1ccccn1,-0.9,0.6,4.5,0.0,-3.5,-3.9
CNC[C@H]1Oc2c(NS(C)(=O)=O)cccc2C(=O)N(C)C[C@@H]1C,.,.,.,0.2,4.9,.
CCCC#Cc1cnc2c(c1)C(=O)N([C@@H](C)CO)C[C@H](C)[C@@H](CN(C)C)O2,0.0,5.7,17.0,-1.2,-6.7,?
CO[C@H]1CN(C)C(=O)c2cc(NC(=O)C3CCC3)ccc2OC[C@@H](C)NC[C@H]1C,0.1,-5.0,-5.7,-0.1,0.4,-5.5
COc1ccc(S(=O)(=O)Nc2ccc3c(c2)C(=O)N([C@@H](C)CO)C[C@@H](C)[C@H](CN(C)S(=O)(=O)c2cn(C)cn2)O3)cc1,0.2,2.2,.,0.1,.,0.9
C[C@@H]1CCCCO[C@H](CN(C)C(=O)Nc2cccc3ccccc23)[C@H](C)CN([C@H](C)CO)C(=O)c2cc(NS(=O)(=O)c3ccc(Cl)cc3)ccc2O1,-0.4,5.7,10.4,-0.1,-5.1,58.0*
COc1ccc2c(c1)oc(=O)c1cc(OC)ccc12,0.1,-1.6,2.4,.,.,16.0
Cc1ccc(N(C)C)cc1,0.0,.,.,.,.,22.4*
CC1=C(C(=O)N(C)C)CC(CC(=O)NCCN2CCOCC2)C(=O)N1CCCN1CCCC1=O (configuration not stated),-0.1,-2.3,.,0.2,1.6,5.1
CCN(CC)c1ccc2cc(-c3nnc(-c4ccccc4)o3)c(=O)oc2c1,.,.,-7.9,.,.,.
CNC[C@@H]1Oc2cc(C#Cc3ccccn3)ccc2S(=O)(=O)N([C@@H](C)CO)C[C@H]1C,-0.1,4.5,33.8,0.0,.,1.6
Cc1ccc(C=NNc2nc3c([nH]2)c(=O)n(C)c(=O)n3C)cc1,43.9*,.,2.0,0.2,-6.8,-2.9
COc1ccc2c(c1)c1nnc(SCC(=O)Nc3ccccc3F)nc1n2C,0.1,-4.8,-0.2,-0.2,-2.5,51.1*
Nc1ccc(C2=Nc3cccc4cccc(c34)N2)cc1,43.4*,4.0,-1.8,-0.1,-7.5,-3.2
Cc1ccc(NS(=O)(=O)c2cc(C(=O)N3CCCC3)ccc2C)cc1C,0.1,-4.4,.,0.0,3.5,-3.9
COc1ccc(-c2ccc3c(c2)[C@@H]2[C@@H](CCN2C(=O)C2CCOCC2)[C@@H](CO)N3C)cc1,0.1,.,-3.5,0.0,-9.5,115.0*
C[C@H]1CN([C@@H](C)CO)C(=O)CCCn2nncc2CO[C@@H]1CN(C)C(=O)c1ccc2ccn(C)c2c1,0.1,37.6*!,-7.1,-0.1,2.8,7.6
O=C(N[C@H]1C=C[C@@H](CC(=O)N2CCc3ccccc3C2)O[C@H]1CO)C1CCC1,-0.3,1.1,12.7,-0.1,-4.3,-2.1
Cc1noc(C)c1NC(=O)N(C)C[C@H]1Oc2ncc(C#CC(C)C)cc2C(=O)N([C@@H](C)CO)C[C@H]1C,-0.3,0.0,-6.6,-0.1,-2.7,53.4*
